ROMK mod = ROMK potassium channel modulators, primary screen, cell-based, thallium flux, MLSMR library | AID 1918, 2009 | 130,000 compounds, 2% hits | Tet-inducible ROMK, thallium flux fluorescence; actives lie on both sides | B-score at 10 µM | ATP-sensitive inward rectifier potassium channel 1 (Homo sapiens), P48048;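 active = signal ratio slope over the read window, or its plate-corrected B-score, at least 3 SD from the plate mean, either direction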;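 also: B-score of the F/F0 ratio slope over 7 to 12 s after thallium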
Target sequence (P48048 whole entry, looked up): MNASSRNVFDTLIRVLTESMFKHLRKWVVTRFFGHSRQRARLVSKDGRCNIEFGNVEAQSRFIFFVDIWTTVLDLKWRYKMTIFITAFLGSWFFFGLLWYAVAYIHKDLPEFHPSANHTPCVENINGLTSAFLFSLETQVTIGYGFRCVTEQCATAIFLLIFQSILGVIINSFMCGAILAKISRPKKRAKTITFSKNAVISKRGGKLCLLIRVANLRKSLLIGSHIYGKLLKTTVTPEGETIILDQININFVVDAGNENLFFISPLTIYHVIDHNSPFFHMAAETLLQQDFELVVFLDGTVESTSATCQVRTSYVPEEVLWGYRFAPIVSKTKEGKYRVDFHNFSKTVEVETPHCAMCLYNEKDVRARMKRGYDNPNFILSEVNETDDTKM
Biofilm kill mix = clotrimazole potentiators killing C. albicans biofilm, primary screen, 4-compound mixtures. inhibition, % at 7.6 µM. C. albicans biofilm persisters + clotrimazole, fluorescence viability; primary screen in compound mixtures of four per well. 120,000 compounds, 0.02% hits;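 active = inhibition above 30.3% in the primary screen of four-compound pools, then above 30% when the compound was retested; inconclusive = passed the primary limit but could not be retested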;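 also: compounds exposed to preformed 24 h biofilms for 48 h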
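Test system: C. albicans CAF4-2 wild-type biofilms; buffer or medium: RPMI/MOPS medium, pH 7.0; schedule: 24 h biofilm formation, then 48 h compound exposure, 37 °C; detection: Alamar Blue fluorescence; measure: percent inhibition of biofilm viability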
ROMK retest = ROMK channel modulator hit retest, confirmation, cell-based, thallium flux, duplicate, resupplied hits. 3,000 compounds, 54% hits. normalized thallium flux (F/F0 slope) at 10 µM. shares compounds with ROMK mod. fluorescence ratio; stronger effect = lower value. AID 1917, 2009;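 active = Flux at 10 µM at least 3 SD below or above vehicle control mean in one or both replicates; inconclusive = no clear call, values can overlap the other calls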
Large screens that a line does not name were inactive (follow-up assays come after a bar, where shown). This is one part of a sample in which hits are shown more often than they occur.

O=C(C1CCN(CC2CC=CCC2)CC1)N(CCc1ccccc1)Cc1ccccc1 (configuration not stated)	ROMK mod -2.8 | ROMK retest 0.064
CCOC(=O)CC(=O)CSc1nc2c(c(-c3cccs3)c1C#N)CCC2	none (no result: ROMK mod)
Cc1ccc(/C=C(\C#N)C(=O)N2CCCC2)c(C)c1	none
Cc1cc(C)nc(NC(=O)/C=C/c2ccccc2Cl)c1	none (no result: ROMK mod)
Cn1c(C(=O)NCCN2CCc3ccccc3C2)cc2c(=O)n(C)c3ccccc3c21	none (no result: ROMK mod, Biofilm kill mix) | ROMK retest inconclusive
Cn1c(SCC(=O)N2CCCc3ccccc32)nc2cccnc21	none (no result: ROMK mod)
O=C(CCn1c2c(c3ccccc31)CCCC2)NNC(=O)c1ccccc1[N+](=O)[O-]	none (no result: ROMK mod)
COC(=O)COc1ccc(-c2ccccc2)cc1C=O	none (no result: ROMK mod)
Cc1ccc2nc3cc([N+](=O)[O-])cc([N+](=O)[O-])c3cc2c1	none
Cc1[nH]c2ccccc2c1/C=N/NC(=O)C1CC1(c1ccccc1)c1ccccc1 (configuration not stated)	none
CN(C(=O)CSc1nnc(-c2ccncc2)n1C)C1CCS(=O)(=O)C1 (configuration not stated)	ROMK mod 3.1 (no result: Biofilm kill mix) | ROMK retest inactive
CC(NC(=S)NCc1ccccc1)C12CC3CC(CC(C3)C1)C2 (configuration not stated)	none
COC(=O)c1ccccc1NC(=O)CSc1nc2cccnc2n1C	none
C=CCNCCCCOc1ccccc1-c1ccccc1	ROMK mod -3.03 | ROMK retest 0.0621
CCCCCc1ccc(OCCCC[n+]2cccc(C)c2)c(CCCCC)c1	none
Fc1ccc(NCc2nnc(SCc3nnc(-c4ccccc4)o3)n2Cc2ccccc2)cc1	ROMK mod -4.75 (no result: Biofilm kill mix) | ROMK retest 0.05
CN(C)C(/C=C/Nc1ccc(Br)cc1)=C(C#N)C#N	none (no result: ROMK mod)
CN1CCN(c2ccc(C(=O)c3ccc(Br)cc3)cc2[N+](=O)[O-])CC1	none
CC1=NN(c2cccc(C(=O)O)c2)C(=O)/C1=C\C=C/c1ccccc1	ROMK mod -8.3 | ROMK retest 0.047
CN(C)/C=C1\N=C(c2ccccc2)OC1=O	none
CCc1ccc2[nH]c(=O)c(CN(CCN(C)C)C(=S)NCc3ccco3)cc2c1	none
CC1=C(C(=O)Nc2ccccc2C(F)(F)F)C(c2ccc(C)s2)NC(=S)N1 (configuration not stated)	none
O=C1/C(=C\c2ccc(O)c(O)c2)N=C2CCCCCN12	none (no result: ROMK mod)
COc1ccc(CNC(=O)c2ccc[nH]2)cc1Cl	none
O=C(O)CCC(=O)Nc1ccc(N2CCCCCC2)cc1	ROMK mod 5.1 (no result: Biofilm kill mix) | ROMK retest inactive
O=C1CC(c2ccc(Cl)c(Cl)c2)CC(O)=C1C=NCCN1CCNCC1 (configuration not stated)	none (no result: ROMK mod, Biofilm kill mix) | ROMK retest 0.057
CN1C(=S)N(c2cccnc2)C(=O)/C1=C\c1ccc(C(C)(C)C)cc1	none
CC(=O)c1c(C)[nH]c(C(=O)Nc2nc(-c3ccc(Cl)cc3)cs2)c1C	none
COc1cccc(C(c2nnnn2Cc2ccccc2)N2CCN(C3CCCC3)CC2)c1OC (configuration not stated)	ROMK mod -4.8 (no result: Biofilm kill mix) | ROMK retest 0.054
CCO/C(C)=C1/SC(=S)NC1=O	none
Oc1c(Br)cc(Br)cc1C=NCc1ccccc1	ROMK mod 3.9 | ROMK retest inconclusive
CCOc1ccc(C(=O)CC(NCc2cccs2)C(=O)O)cc1 (configuration not stated)	none
COc1ccc(CN2C(=O)/C(=C/c3ccc(-c4ccc(Cl)c(C(=O)O)c4)o3)SC2=S)cc1	none
COc1ccc(CC(=O)NNC(=O)COc2ccc(Br)cc2C)cc1OC	none
CC(C)CNC(=S)NC1CC2CCCC(C1)N2C1CCCCC1 (configuration not stated)	none | ROMK retest 0.0542
CN1CCN(/N=C/c2ccc(-c3ccc([N+](=O)[O-])cc3Cl)o2)CC1	ROMK mod -3.8 | ROMK retest 0.045
Cc1cccc(C)c1NC(=O)NC1(C(=O)N2CCOCC2)CCCCC1	none (no result: ROMK mod)
O=C(NN=C1CCCCCC1)c1ccc(Br)o1	none
COc1cc(/C=C2/CC/C(=C/c3ccc(O)c(OC)c3)C2=O)ccc1O	none (no result: ROMK mod) | ROMK retest 0.0512
O=C1CC(c2ccc(F)cc2)CC(O)=C1C=NCCN1CCNCC1 (configuration not stated)	none (no result: ROMK mod)
Cc1cc2cc(CN(Cc3ccco3)C(=O)C3CCCCC3)c(=O)[nH]c2cc1C	none (no result: Biofilm kill mix)
CCC(=O)Nc1nc2ccc(NC(=O)c3cc(OC)c(OC)c(OC)c3)cc2s1	none (no result: ROMK mod) | ROMK retest 0.0641
COc1ccccc1C1N(c2ccc(F)cc2)C(=O)C2CCCN21 (configuration not stated)	none (no result: Biofilm kill mix)
O=C(CSc1nnc(-c2ccc(S(=O)(=O)N3CCCC3)cc2)n1CC1CCCO1)NC1CC1 (configuration not stated)	none (no result: ROMK mod, Biofilm kill mix) | ROMK retest inactive
CCOC(=O)c1cnn(-c2ccc(Cl)cc2)c1C1CCN(C(=O)OC(C)(C)C)CC1	none (no result: Biofilm kill mix)
COc1ccc(NC(=O)Cc2ccc(Cl)c(Cl)c2)cn1	none
CCN(CC)CCN(Cc1cc2cc(C)c(C)cc2[nH]c1=O)C(=S)NCc1ccco1	none
Cc1ccccc1N1C(=O)c2sc3nc4c(c(=O)n3c2C1=O)CCC4	ROMK mod -3.13 (no result: Biofilm kill mix) | ROMK retest inactive
COc1ccccc1N1CCN(CC(=O)Nc2ccc(CN3CCCCC3)cc2)CC1	none (no result: Biofilm kill mix)
CN(C)c1ccc(C(=O)N/N=C/c2cc(Br)cc(Br)c2O)cc1	none
CC1CCC(C(C)C)C(OCC(O)CNC(C)c2ccccc2)C1 (configuration not stated)	none
CCCCc1nc2sc3c(=O)n(N)cnc3c2c2c1CCC2	none
CN(C)CCNC(=O)/C(=C/c1ccc(-c2ccc(Cl)cc2Cl)o1)NC(=O)c1ccccc1	none (no result: ROMK mod)
COc1cccc(CC(=O)Nc2ccc(S(=O)(=O)Nc3nc(C)cc(C)n3)cc2)c1	none
NC1=NC(=O)/C(=C\c2cc([N+](=O)[O-])ccc2Cl)S1	ROMK mod -2 | ROMK retest 0.066
Cc1nn(-c2ccccc2)c(C)c1/C=N/NC(=O)CSc1nnc(SCc2cccc3ccccc23)s1	none
CC(C)(C)NC(=O)C1Cc2ccccc2CN1 (configuration not stated)	none
N#CC1=C(N)SC(N)=C(C#N)C1c1c(Cl)cccc1Cl	none (no result: Biofilm kill mix)
Cc1ccc(S(=O)(=O)c2c(N)n(Cc3ccco3)c3nc4ccccc4nc23)cc1	none (no result: Biofilm kill mix)
CC12CCCCC1N(O)C(=O)C(=O)N2O (configuration not stated)	none (no result: ROMK mod)
CC1=C(C(=O)OCC(Cl)(Cl)Cl)N2C(=O)C(NC(=O)Cc3ccccc3)C2SC1 (configuration not stated)	ROMK mod -3.08 | ROMK retest 0.0612
O=C(CN(C(=O)c1csnn1)c1cccc2ccccc12)NC1CCCC1	none
COc1ccccc1/C=C/C=N/n1c(C)nnc1C	none
CCOC(=O)C1=C(Cc2ccc(F)cc2)C(=O)c2ccccc2C1=O	ROMK mod -3.3 (no result: Biofilm kill mix) | ROMK retest 0.061
N#CC1=C(N)SC(N)=C(C#N)C1c1ccc(C(F)(F)F)cc1	ROMK mod -3.55 (no result: Biofilm kill mix) | ROMK retest 0.0454
CCN1CCN(C(c2nnnn2Cc2ccc3c(c2)OCO3)C(C)C)CC1 (configuration not stated)	none (no result: ROMK mod)
CCOC(=O)CC1CCCCN1Cc1nc(-c2ccc(F)c(OC)c2)oc1C (configuration not stated)	ROMK mod -3 | ROMK retest 0.06
O=C(Nc1cccnc1)c1cccc(S(=O)(=O)N2CCc3ccccc32)c1	none
CCN(CC)C(=O)CSc1nnc(-c2ccccn2)n1Cc1ccccc1	none (no result: ROMK mod)
O=C(C1CCN(CCCc2ccccc2)CC1)N(CCc1ccccc1)Cc1ccccc1	ROMK mod -5 | ROMK retest 0.05

Compound activity as filed in PubChem BioAssay.
